Key:
MDA-MB-231 = assay: Antiproliferative activity against human MDA-MB-231 cells after 72 hrs by MTT assay; type: functional, cell-based; details: MDA-MB-231, 72 h
Method in brief: (§1)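 RPMI-1640 with 10% fetal calf serum, 37 °C, 5% CO₂, 95% humidity. Cells seeded at 5.0 × 10³/well and grown 24 h, then exposed 72 h to a range of compound concentrations. MTT (5 mg/ml solution) added for a further 4 h at 37 °C. Formazan crystals dissolved and absorbance read at 570 nm. Each compound tested three times per cell line. IC50 reported as mean ± SD of three independent experiments.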

[1] = molecular target: T1, RAF proto-oncogene serine/threonine-protein kinase (Homo sapiens, UniProt P04049); assay: Inhibition of C-Raf kinase-mediated phosphorylation of Mek using [33P]gammaATP after 20 mins by scintillation counting
T1 sequence (P04049 whole entry): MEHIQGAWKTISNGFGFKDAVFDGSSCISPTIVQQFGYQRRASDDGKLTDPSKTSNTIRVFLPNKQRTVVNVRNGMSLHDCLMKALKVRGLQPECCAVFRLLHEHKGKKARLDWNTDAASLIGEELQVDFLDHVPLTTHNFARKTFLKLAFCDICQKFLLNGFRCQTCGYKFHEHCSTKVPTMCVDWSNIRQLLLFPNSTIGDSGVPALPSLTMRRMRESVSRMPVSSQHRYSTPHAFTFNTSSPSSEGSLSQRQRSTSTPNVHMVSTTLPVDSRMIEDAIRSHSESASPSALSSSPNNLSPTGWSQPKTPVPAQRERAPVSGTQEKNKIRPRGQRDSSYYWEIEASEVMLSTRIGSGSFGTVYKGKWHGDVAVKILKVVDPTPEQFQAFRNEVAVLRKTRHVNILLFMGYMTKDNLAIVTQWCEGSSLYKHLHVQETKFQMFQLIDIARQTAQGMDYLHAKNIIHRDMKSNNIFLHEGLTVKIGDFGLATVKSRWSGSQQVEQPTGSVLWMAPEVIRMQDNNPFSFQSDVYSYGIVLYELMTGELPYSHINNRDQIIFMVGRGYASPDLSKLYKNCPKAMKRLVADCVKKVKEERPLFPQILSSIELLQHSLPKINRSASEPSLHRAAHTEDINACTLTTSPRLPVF
Method in brief: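 The reaction was started with [γ-³³P]ATP (about 500 cpm/pmol) and run 20 min at 30 °C. It was then spotted onto a phosphocellulose mat, washed in 1% phosphoric acid, and counted by scintillation.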

SMMC-7721 = assay: Antiproliferative activity against human SMMC7721 cells after 72 hrs by MTT assay; type: functional, cell-based; details: SMMC-7721, 72 h; method in brief: as §1
BGC-823 = assay: Antiproliferative activity against human BGC823 cells after 72 hrs by MTT assay; type: functional, cell-based; details: BGC-823, 72 h; method in brief: as §1
[2] = molecular target: Serine/threonine-protein kinase PLK1 (Homo sapiens) (UniProt P53350); assay: Inhibition of PLK1 at 10 uM
[3] = molecular target: Platelet-derived growth factor receptor alpha (Homo sapiens) (UniProt P16234); assay: Inhibition of PDGFRalpha at 10 uM
[4] = molecular target: Focal adhesion kinase 1 (Homo sapiens) (UniProt Q05397); assay: Inhibition of PTK2 at 10 uM
[5] = molecular target: Tyrosine-protein kinase SYK (Homo sapiens) (UniProt P43405); assay: Inhibition of SYK at 10 uM
[6] = molecular target: T1, RAF proto-oncogene serine/threonine-protein kinase; assay: Inhibition of c-Raf at 10 uM
[7] = molecular target: Hepatocyte growth factor receptor (Homo sapiens) (UniProt P08581); assay: Inhibition of c-MET at 10 uM
[8] = Inhibition of PKA at 10 uM
[9] = molecular target: Vascular endothelial growth factor receptor 2 (Homo sapiens) (UniProt P35968); assay: Inhibition of VEGFR2 at 10 uM
Vascular endothelial growth factor receptor 2 (Homo sapiens), sequence (P35968 whole entry): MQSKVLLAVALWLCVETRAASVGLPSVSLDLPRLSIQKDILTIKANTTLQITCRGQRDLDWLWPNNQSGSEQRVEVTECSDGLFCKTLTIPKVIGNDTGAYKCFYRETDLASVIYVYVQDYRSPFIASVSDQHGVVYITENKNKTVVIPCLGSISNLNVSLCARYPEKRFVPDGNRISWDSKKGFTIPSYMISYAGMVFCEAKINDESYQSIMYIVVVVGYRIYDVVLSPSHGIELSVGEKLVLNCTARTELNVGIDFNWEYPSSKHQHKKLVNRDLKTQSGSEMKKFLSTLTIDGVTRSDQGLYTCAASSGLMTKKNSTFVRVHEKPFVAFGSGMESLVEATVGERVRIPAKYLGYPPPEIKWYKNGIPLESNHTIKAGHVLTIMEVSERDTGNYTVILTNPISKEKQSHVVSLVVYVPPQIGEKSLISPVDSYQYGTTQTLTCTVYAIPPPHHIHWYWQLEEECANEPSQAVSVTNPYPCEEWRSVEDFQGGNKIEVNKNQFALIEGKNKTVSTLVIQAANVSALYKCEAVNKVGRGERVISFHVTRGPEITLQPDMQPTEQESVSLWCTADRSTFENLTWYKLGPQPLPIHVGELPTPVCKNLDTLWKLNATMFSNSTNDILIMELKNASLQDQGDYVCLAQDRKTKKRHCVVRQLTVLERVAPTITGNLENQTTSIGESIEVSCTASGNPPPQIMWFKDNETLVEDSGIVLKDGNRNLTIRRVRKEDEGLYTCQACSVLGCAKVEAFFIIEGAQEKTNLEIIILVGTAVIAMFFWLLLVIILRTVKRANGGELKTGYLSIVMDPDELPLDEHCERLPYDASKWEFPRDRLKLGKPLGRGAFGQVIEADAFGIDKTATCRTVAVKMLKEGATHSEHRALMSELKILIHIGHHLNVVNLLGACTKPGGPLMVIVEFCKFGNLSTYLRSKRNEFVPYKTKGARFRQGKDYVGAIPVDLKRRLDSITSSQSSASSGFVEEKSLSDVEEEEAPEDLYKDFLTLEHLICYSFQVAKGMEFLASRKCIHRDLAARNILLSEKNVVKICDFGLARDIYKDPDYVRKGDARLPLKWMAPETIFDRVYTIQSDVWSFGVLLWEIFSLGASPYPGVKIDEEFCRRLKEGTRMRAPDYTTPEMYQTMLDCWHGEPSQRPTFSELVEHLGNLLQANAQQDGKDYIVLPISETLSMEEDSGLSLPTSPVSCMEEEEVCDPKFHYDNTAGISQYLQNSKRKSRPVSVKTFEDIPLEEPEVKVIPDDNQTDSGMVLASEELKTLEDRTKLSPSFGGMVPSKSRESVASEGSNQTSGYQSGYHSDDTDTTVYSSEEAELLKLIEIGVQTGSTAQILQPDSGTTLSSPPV

[10] = molecular target: Mast/stem cell growth factor receptor Kit (Homo sapiens) (UniProt P10721); assay: Inhibition of c-KIT at 10 uM
Mast/stem cell growth factor receptor Kit (Homo sapiens), sequence (P10721 whole entry): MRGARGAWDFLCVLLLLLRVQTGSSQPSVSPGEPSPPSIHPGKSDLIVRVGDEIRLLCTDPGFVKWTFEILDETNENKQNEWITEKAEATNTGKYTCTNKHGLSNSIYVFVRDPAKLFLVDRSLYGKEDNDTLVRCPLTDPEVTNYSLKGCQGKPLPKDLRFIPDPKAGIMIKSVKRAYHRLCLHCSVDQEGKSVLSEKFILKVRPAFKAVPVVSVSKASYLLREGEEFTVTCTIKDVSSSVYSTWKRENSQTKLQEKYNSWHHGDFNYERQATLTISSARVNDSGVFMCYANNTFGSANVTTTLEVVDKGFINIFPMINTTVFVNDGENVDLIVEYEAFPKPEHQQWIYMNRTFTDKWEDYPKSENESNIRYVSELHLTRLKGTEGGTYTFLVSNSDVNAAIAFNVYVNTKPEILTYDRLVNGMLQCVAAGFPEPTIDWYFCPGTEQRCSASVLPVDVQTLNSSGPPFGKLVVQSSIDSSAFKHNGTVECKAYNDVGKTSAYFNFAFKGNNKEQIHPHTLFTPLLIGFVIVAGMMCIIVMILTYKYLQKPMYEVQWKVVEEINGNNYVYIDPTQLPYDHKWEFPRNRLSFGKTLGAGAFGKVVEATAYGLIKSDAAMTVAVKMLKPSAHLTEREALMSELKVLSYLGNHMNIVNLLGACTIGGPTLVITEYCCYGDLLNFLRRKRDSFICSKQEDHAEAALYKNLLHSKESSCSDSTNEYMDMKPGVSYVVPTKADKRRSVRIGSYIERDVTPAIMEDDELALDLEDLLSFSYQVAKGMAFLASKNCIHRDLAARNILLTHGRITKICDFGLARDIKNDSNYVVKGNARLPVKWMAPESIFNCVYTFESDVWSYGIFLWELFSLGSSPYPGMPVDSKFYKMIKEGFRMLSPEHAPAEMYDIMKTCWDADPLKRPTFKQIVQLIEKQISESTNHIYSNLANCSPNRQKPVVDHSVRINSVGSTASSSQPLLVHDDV

[11] = molecular target: Tyrosine-protein kinase Fyn (Homo sapiens) (UniProt P06241); assay: Inhibition of FYN at 10 uM
[12] = molecular target: Macrophage colony-stimulating factor 1 receptor (Homo sapiens) (UniProt P07333); assay: Inhibition of FMS at 10 uM
[13] = molecular target: Vascular endothelial growth factor receptor 2 (Homo sapiens) (UniProt P35968); assay: Inhibition of KDR at 10 uM
[14] = Inhibition of Abl at 10 uM
[15] = molecular target: Angiopoietin-1 receptor (Homo sapiens) (UniProt Q02763); assay: Inhibition of TIE2 at 10 uM
Angiopoietin-1 receptor (Homo sapiens), sequence (Q02763 whole entry): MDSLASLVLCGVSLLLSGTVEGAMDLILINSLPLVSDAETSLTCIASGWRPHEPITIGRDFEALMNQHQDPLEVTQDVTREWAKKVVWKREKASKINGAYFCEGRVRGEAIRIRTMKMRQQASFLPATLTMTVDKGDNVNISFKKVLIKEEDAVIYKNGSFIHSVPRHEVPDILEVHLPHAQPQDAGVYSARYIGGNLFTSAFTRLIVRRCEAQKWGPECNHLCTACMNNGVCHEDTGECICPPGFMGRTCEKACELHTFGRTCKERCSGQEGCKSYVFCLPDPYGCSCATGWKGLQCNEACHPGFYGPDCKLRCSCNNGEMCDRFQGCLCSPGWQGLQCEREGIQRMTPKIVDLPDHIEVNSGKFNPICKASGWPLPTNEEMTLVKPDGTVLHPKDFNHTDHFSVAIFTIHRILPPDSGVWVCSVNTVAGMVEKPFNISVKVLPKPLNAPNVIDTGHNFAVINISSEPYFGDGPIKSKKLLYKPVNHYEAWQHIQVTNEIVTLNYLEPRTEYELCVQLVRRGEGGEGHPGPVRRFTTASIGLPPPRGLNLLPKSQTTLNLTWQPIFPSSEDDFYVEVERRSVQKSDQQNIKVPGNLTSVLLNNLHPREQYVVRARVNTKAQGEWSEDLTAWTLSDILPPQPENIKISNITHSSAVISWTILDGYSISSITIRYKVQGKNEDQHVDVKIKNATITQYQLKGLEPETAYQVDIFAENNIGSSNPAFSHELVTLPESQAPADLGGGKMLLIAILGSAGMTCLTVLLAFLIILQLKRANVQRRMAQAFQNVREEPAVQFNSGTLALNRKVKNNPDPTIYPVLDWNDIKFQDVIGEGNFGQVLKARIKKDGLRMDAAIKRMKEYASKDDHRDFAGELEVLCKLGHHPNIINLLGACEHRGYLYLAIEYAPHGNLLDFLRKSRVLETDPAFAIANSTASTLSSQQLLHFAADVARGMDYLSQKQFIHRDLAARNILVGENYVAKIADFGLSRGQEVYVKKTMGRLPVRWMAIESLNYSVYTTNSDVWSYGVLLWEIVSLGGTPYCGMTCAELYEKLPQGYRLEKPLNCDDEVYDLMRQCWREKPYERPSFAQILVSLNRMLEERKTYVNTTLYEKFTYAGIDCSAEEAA

[16] = molecular target: Tyrosine-protein kinase JAK2 (Homo sapiens) (UniProt O60674); assay: Inhibition of JAK2 at 10 uM
[17] = molecular target: RAC-alpha serine/threonine-protein kinase (Homo sapiens) (UniProt P31749); assay: Inhibition of AKT1 at 10 uM
[18] = molecular target: Inhibitor of nuclear factor kappa-B kinase subunit beta (Homo sapiens) (UniProt O14920); assay: Inhibition of IKKbeta at 10 uM
Inhibitor of nuclear factor kappa-B kinase subunit beta (Homo sapiens), sequence (O14920 whole entry): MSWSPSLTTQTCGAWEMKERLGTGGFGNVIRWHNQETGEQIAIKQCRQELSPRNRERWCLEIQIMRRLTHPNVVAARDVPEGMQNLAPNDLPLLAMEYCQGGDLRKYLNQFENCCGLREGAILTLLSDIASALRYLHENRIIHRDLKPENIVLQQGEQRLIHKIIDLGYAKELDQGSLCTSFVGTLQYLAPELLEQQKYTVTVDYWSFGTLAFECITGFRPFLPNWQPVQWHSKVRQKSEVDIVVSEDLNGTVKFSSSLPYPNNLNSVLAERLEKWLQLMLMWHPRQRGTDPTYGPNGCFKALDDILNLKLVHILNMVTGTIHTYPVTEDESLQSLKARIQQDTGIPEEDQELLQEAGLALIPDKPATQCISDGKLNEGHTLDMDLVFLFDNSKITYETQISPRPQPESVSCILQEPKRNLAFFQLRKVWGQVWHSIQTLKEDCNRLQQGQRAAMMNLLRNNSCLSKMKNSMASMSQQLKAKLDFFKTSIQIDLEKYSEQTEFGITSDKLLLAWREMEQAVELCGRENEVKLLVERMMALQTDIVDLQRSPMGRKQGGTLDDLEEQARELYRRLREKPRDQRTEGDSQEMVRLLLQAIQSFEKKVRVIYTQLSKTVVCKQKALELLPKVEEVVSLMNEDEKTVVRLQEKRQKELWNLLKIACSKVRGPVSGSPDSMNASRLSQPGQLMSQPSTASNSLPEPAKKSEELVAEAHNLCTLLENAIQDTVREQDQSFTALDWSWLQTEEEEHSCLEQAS

[19] = molecular target: Receptor-type tyrosine-protein kinase FLT3 (Homo sapiens) (UniProt P36888); assay: Inhibition of FLT3 at 10 uM
[20] = molecular target: Fibroblast growth factor receptor 1 (Homo sapiens) (UniProt P11362); assay: Inhibition of FGFR1 at 10 uM
[21] = molecular target: Cyclin-dependent kinase 2 (Homo sapiens) (UniProt P24941); assay: Inhibition of CDK2 at 10 uM

Row | IC50 (MDA-MB-231) [µM] | IC50 [1] [µM] | IC50 (SMMC-7721) [µM] | IC50 (BGC-823) [µM] | Compound | also measured
1 | 7.03 | 0.0359 | 5.29 | 14.2 | O=C(Nc1ccc(Oc2ccnc(-c3ncc(C(F)(F)F)[nH]3)c2)cc1Cl)Nc1cc(C(F)(F)F)ccc1Cl | –
2 | 14.2 | 0.0648 | 9.72 | 23.2 | O=C(Nc1cccc(C(F)(F)F)c1)Nc1ccc(Oc2ccnc(-c3ncc(C(F)(F)F)[nH]3)c2)cc1Cl | –
3 | 2.03 | 0.0131 | 3.06 | 10.7 | O=C(Nc1ccc(Oc2ccnc(-c3ncc(C(F)(F)F)[nH]3)c2)cc1)Nc1ccc(Cl)c(Cl)c1 | –
4 | 1.77 | 0.0165 | 2.49 | 12.7 | O=C(Nc1ccc(Cl)c(Cl)c1)Nc1ccc(Oc2ccnc(-c3ncc(C(F)(F)F)[nH]3)c2)cc1Cl | –
5 | 63.2 | – | 92.4 | > 100 | O=C(Nc1ccc(Oc2ccnc(-c3ncc(C(F)(F)F)[nH]3)c2)cc1)Nc1ccc2c(c1)OCO2 | –
6 | 44.8 | 0.148 | 87.7 | 97.7 | Cc1cc(NC(=O)Nc2ccc(Oc3ccnc(-c4ncc(C(F)(F)F)[nH]4)c3)cc2)no1 | –
7 | 1.21 | 0.0106 | 1.38 | 13.2 | O=C(Nc1ccc(Oc2ccnc(-c3ncc(C(F)(F)F)[nH]3)c2)cc1)Nc1ccc(Cl)c(C(F)(F)F)c1 | inhibition [2]: 8.7%; inhibition [3]: 0%; inhibition [4]: 4.9%; inhibition [5]: 20.4%; inhibition [6]: 95.3%; inhibition [7]: 2.2%; inhibition [8]: 1.3%; inhibition [9]: 36.8%; inhibition [10]: 23.9%; inhibition [11]: 0.4%; inhibition [12]: 50.8%; inhibition [13]: 3.5%; inhibition [14]: 44.3%; inhibition [15]: 27.5%; inhibition [16]: 0%; inhibition [17]: 11.7%; inhibition [18]: 5.6%; inhibition [19]: 17.7%; inhibition [20]: 20.2%; inhibition [21]: 7.8%
8 | > 100 | – | > 100 | > 100 | COc1cc(NC(=O)Nc2ccc(Oc3ccnc(-c4ncc(C(F)(F)F)[nH]4)c3)cc2Cl)cc(OC)c1OC | –
9 | 10.1 | 0.0467 | 8.38 | 33.4 | Cc1ccc(NC(=O)Nc2ccc(Oc3ccnc(-c4ncc(C(F)(F)F)[nH]4)c3)cc2Cl)cc1C(F)(F)F | –
10 | 7.83 | 0.0759 | 6.84 | 18.4 | O=C(Nc1ccc(Oc2ccnc(-c3ncc(C(F)(F)F)[nH]3)c2)cc1)Nc1cc(C(F)(F)F)ccc1Cl | –
11 | 11.3 | 0.0692 | 9.69 | 15.7 | O=C(Nc1ccc(Oc2ccnc(-c3ncc(C(F)(F)F)[nH]3)c2)cc1)Nc1ccc(F)c(Cl)c1 | –
12 | 10.7 | 0.0878 | 11.7 | 26.2 | O=C(Nc1ccc(Oc2ccnc(-c3ncc(C(F)(F)F)[nH]3)c2)cc1)Nc1cccc(C(F)(F)F)c1 | –
13 | 3.77 | 0.0221 | 6.52 | 11.1 | O=C(Nc1ccc(Cl)c(C(F)(F)F)c1)Nc1ccc(Oc2ccnc(-c3ncc(C(F)(F)F)[nH]3)c2)cc1Cl | –
14 | 38.7 | 0.0949 | 36.2 | 23.7 | O=C(Nc1ccc(F)cc1)Nc1ccc(Oc2ccnc(-c3ncc(C(F)(F)F)[nH]3)c2)cc1 | –
15 | 76.6 | 0.12 | 57.9 | 84 | Cc1cccc(Cl)c1NC(=O)Nc1ccc(Oc2ccnc(-c3ncc(C(F)(F)F)[nH]3)c2)cc1 | –
16 | 8.21 | 0.0777 | 5.72 | 17.7 | O=C(Nc1ccc(F)c(C(F)(F)F)c1)Nc1ccc(Oc2ccnc(-c3ncc(C(F)(F)F)[nH]3)c2)cc1Cl | –
17 | 95.4 | – | > 100 | > 100 | COc1ccc(NC(=O)Nc2ccc(Oc3ccnc(-c4ncc(C(F)(F)F)[nH]4)c3)cc2)cc1 | –
18 | 7.18 | – | 6.23 | 10.9 | CNC(=O)c1cc(Oc2ccc(NC(=O)Nc3ccc(Cl)c(C(F)(F)F)c3)cc2)ccn1 [SORAFENIB] | –
19 | 25.4 | 0.0815 | 44.6 | 66.8 | O=C(Nc1ccc(Oc2ccnc(-c3ncc(C(F)(F)F)[nH]3)c2)cc1)Nc1ccc(Br)cc1F | –

— ChEMBL document CHEMBL2046400, “Design, synthesis and antitumor activities of novel bis-aryl ureas derivatives as Raf kinase inhibitors” (Bioorg Med Chem, 2012)
